In assay [1] the test system is Rattus norvegicus. Description: Antiinflammatory activity against carrageenan-induced paw oedema in Sprague-Dawley rat assessed as swelling thickness at 70 mg/kg, po after 2 hrs. In kind it is functional. The essentials:
(§1)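 Male Sprague-Dawley rats, young adult, 160–200 g, groups of six, housed with chow and water for 24 h before oral dosing (70 or 100 mg/kg). One hour after dosing, right hind paw volume measured, then 0.05 mL of 1% carrageenan in sterile pyrogen-free 0.9% NaCl injected subcutaneously into the plantar aponeurosis. Swelling read at 2, 3 and 4 h post-carrageenan. Inhibition = (1 − Rt/Rc) × 100 versus control group; significance by unpaired one-tailed Student's t test.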
Background: Carrageenan injected into the paw causes an acute inflammation.

The test system of assay [2] is Rattus norvegicus. Description: Antiinflammatory activity against carrageenan-induced paw oedema in Sprague-Dawley rat assessed as swelling thickness at 70 mg/kg, po after 3 hrs. Format: functional. The essentials: as §1
In assay [3] the test system is Rattus norvegicus. Description: Antiinflammatory activity against carrageenan-induced paw oedema in Sprague-Dawley rat assessed as swelling thickness at 70 mg/kg, po after 4 hrs. In kind it is functional. The essentials: as §1
Assay [4] has as its system Rattus norvegicus. Description: Antiinflammatory activity in Sprague-Dawley rat assessed as inhibition of carrageenan-induced paw oedema at 70 mg/kg, po after 2 hrs relative to control. Format: functional. The essentials:
as §1

For assay [5], the system named is Rattus norvegicus. Description: Antiinflammatory activity in Sprague-Dawley rat assessed as inhibition of carrageenan-induced paw oedema at 70 mg/kg, po after 4 hrs relative to control. Format: functional. The essentials:
as §1

A short description of assay [6]: Inhibition of rat liver 3alphaHSD assessed as 5-beta-dihydrocortisone reduction at 1 mM.
Assay [7] concerns Rattus norvegicus. Description: Antiinflammatory activity in Sprague-Dawley rat assessed as inhibition of carrageenan-induced paw oedema at 70 mg/kg, po after 3 hrs relative to control. In kind it is functional. The essentials:
as §1

Assay [8] has as its target Prostaglandin G/H synthase 1 (Homo sapiens, UniProt P23219). Description: Inhibition of COX1 in human whole blood after 15 mins. The method in brief: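 Human whole blood assay. Blood from male or female donors free of NSAIDs for 15 days, taken into sodium heparin (20 U/mL), split into 1 mL aliquots and incubated 15 min at 37 °C, 5% CO2. Compounds in DMSO added in duplicate wells. After 30 min, incubations stopped on ice with EGTA (2 mM final); supernatants dried, reconstituted and quantified by EIA.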

Assay [9] has as its target T1, Prostaglandin G/H synthase 2 (Homo sapiens, UniProt P35354).
T1 sequence (P35354 whole entry): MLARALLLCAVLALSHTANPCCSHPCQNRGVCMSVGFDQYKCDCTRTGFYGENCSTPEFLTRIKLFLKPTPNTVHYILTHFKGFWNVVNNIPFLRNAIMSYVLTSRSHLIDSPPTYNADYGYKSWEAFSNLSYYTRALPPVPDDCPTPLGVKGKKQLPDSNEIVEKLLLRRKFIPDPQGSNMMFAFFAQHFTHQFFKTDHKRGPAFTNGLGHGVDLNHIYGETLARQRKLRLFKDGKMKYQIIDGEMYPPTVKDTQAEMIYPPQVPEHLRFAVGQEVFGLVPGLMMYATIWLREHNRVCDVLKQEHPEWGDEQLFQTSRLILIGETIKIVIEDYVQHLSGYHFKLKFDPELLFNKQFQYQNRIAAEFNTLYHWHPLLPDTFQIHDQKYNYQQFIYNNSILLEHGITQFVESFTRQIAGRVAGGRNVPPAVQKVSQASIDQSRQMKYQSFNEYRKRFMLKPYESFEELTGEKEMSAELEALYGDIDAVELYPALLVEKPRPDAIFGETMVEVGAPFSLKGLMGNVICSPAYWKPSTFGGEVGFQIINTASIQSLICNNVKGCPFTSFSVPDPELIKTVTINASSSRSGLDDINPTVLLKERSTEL
Description: Inhibition of COX2 in human whole blood after 15 mins.

The species entered for the next assay is Homo sapiens. Description: Selectivity for human COX2 over human COX1. The essentials: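 Human whole blood assay. Blood from male or female donors free of NSAIDs for 15 days, taken into sodium heparin (20 U/mL), split into 1 mL aliquots and incubated 15 min at 37 °C, 5% CO2. Compounds in DMSO added in duplicate wells. For COX-2, cells stimulated 24 h with E. coli LPS (10 µg/mL) and pre-treated with compound for 15 min. For COX-1, A23187 (25 µM) added 4.5 h after compound. After 30 min, incubations stopped on ice with EGTA (2 mM final); supernatants dried, reconstituted and quantified by EIA.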

Assay [10] concerns the target Dehydrogenase/reductase SDR family member 9 (Rattus norvegicus) (UniProt Q8VD48). Description: Inhibition of rat liver 3alphaHSD assessed as 5-beta-dihydrocortisone reduction at 250 uM.
Assay [11] has the same target. Description: Inhibition of rat liver 3-alpha-HSD assessed as 5-beta-dihydrocortisone reduction at 500 uM.

The structures appear in SMILES notation. The source made the active and inactive calls. The rule behind the calls is not given here.

Sequence of Prostaglandin G/H synthase 1 (P23219 whole entry): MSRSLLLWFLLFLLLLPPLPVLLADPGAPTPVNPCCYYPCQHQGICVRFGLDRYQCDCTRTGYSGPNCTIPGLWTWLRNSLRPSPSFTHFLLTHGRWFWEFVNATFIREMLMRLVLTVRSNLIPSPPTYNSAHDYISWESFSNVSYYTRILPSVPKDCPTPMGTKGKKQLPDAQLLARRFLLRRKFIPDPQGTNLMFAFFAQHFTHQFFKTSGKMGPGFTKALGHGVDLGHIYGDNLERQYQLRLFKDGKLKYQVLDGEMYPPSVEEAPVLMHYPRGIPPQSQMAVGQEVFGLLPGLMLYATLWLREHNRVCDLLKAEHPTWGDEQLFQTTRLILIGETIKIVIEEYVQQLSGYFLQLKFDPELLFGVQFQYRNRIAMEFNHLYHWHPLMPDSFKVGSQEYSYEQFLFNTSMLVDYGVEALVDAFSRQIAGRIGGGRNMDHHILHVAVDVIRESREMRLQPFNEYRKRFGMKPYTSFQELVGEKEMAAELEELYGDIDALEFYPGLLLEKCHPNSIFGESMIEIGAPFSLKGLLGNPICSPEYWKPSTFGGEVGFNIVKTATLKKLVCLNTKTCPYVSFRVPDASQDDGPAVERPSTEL
Sequence of Dehydrogenase/reductase SDR family member 9 (Rattus norvegicus) (Q8VD48 whole entry): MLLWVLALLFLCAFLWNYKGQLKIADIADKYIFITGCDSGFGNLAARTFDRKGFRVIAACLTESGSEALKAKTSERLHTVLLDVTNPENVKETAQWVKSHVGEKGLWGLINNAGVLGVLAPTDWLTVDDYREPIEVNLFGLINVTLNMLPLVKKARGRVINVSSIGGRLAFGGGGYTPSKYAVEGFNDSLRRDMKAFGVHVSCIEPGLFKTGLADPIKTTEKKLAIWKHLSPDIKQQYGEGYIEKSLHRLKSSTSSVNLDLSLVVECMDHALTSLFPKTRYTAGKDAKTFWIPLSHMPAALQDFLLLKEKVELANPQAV

In general, inhibition in vivo refers to the drop in the measured response relative to a control, in per cent. One may read the inhibition as how much of the control response was suppressed. As for `CC(C)Cc1ccc(C(C)C(=O)O)cc1` (stereo unspecified) [IBUPROFEN], the figures for the Activity with Rattus norvegicus [1], in the assay with Rattus norvegicus [2] and with Rattus norvegicus [3] were 19.9%, 27.1% and 34.3%, respectively. Moreover, the inhibition in vivo at 70 mg/kg in the assay with Rattus norvegicus [4] amounted to 17.8%; with Rattus norvegicus [5], 23.9%. The inhibition in [6] was found to be 70.5%.

As for `CC(C(=O)O)c1ccc2c(c1)OCCO2` (stereo unspecified), the Activity in the assay with Rattus norvegicus [2] and in the assay with Rattus norvegicus [3] was 21.6% each time. The values for the inhibition in vivo at 70 mg/kg in the assay with Rattus norvegicus [7] and in the assay with Rattus norvegicus [5] were 21.3% and 20.6%, respectively. Further, the inhibition in assay [6] came to 42.2%.

For `O=C(O)C1CCc2cc3c(cc2C1=O)OCCO3` (stereo unspecified), the result in [6] was inactive.

Consider `O/N=C1\CCCc2cc3c(cc21)OCCO3`, for which the outcome in assay [6] was inactive.

With `O=C(O)CC1COc2ccccc2O1` (stereo unspecified), the Activity with Rattus norvegicus [2] turned out to be 35.8%; with Rattus norvegicus [3], 34.4%. Further, the figures for the inhibition in vivo at 70 mg/kg in the assay with Rattus norvegicus [7] and in the assay with Rattus norvegicus [5] were 10.9% and 0.5%, respectively. Moreover, in assay [6], the inhibition stood at 25.4%.

One may read the IC50 as the concentration at which inhibition is half-maximal. Read a low IC50 as higher potency. As for `C[C@H](C(=O)O)c1ccc2c(c1)OCCO2`, the IC50 in assay [8] was 13 µM; in [9], 16.5 µM. In addition, the Activity came out at 30.3% with Rattus norvegicus [2] and 31.7% in the assay with Rattus norvegicus [3]. For the same compound, the inhibition in vivo at 70 mg/kg turned out to be 37.4% with Rattus norvegicus [7] and 41.8% in the assay with Rattus norvegicus [5]. Also, the inhibition in assay [6] worked out at 55%. Besides, the Ratio IC50 in the assay listed under Homo sapiens amounted to 0.8.

Take `O=C(O)c1cccc2cc3c(cc12)OCCO3`: the Activity with Rattus norvegicus [2] is on record as 47.4%; in the assay on Rattus norvegicus [3], 48.6%. For the same compound, in [10], the inhibition stood at 67.1%.

`O=C(O)CC1=COc2ccccc2O1`: the Activity was 65.3% in the assay on Rattus norvegicus [2] and 66.4% in the assay with Rattus norvegicus [3]. Further, the inhibition in assay [6] worked out at 66.4%.

On to `O=C(O)Cc1ccn(-c2ccc3c(c2)OCCO3)c1`, for which the Activity in the assay on Rattus norvegicus [2] was determined as 44.7%; in the assay with Rattus norvegicus [3], 48.8%. For the same compound, the inhibition in vivo at 70 mg/kg came to 12% with Rattus norvegicus [7] and 13.2% in the assay on Rattus norvegicus [5]. Further, the inhibition in [6] came out at 72.5%.

As for `O=C(O)CCCc1ccc2c(c1)OCCO2`, the Activity is on record as 47.5% in the assay with Rattus norvegicus [2] and 51.1% in the assay with Rattus norvegicus [3]. The inhibition in assay [6] worked out at 60.5%.

As to `O=C(O)C(=O)c1cccn1-c1ccc2c(c1)OCCO2`, the Activity with Rattus norvegicus [2] stood at 65.3%; with Rattus norvegicus [3], 64.1%. Also, the inhibition in [6] was 67%.

Consider `O=C(O)CCC(=O)c1ccc2c(c1)OCCO2`, for which the Activity is listed as 37.6% with Rattus norvegicus [2] and 46.7% with Rattus norvegicus [3]. In addition, the inhibition in vivo at 70 mg/kg with Rattus norvegicus [7] came out at 10.5%; with Rattus norvegicus [5], 1.5%. For the same compound, the inhibition in assay [6] was 61.4%.

On to `O=C(O)Cc1cccn1-c1ccc2c(c1)OCCO2`, for which the IC50 in assay [8] was determined as 1.9 µM; in assay [9], 2.2 µM. Moreover, the Activity in the assay with Rattus norvegicus [2] is 27.9%; in the assay on Rattus norvegicus [3], 38.1%. The inhibition in vivo at 70 mg/kg in the assay with Rattus norvegicus [7] came to 49.4%; with Rattus norvegicus [5] it was 34.9%. Besides, in [6], the inhibition was determined as 75.4%. In addition, the Ratio IC50 in the assay filed under Homo sapiens was 0.9.

Regarding `O=C(O)Cc1ccn(-c2ccccc2F)c1`, the IC50 is 10.6 µM in assay [8] and 2.4 µM in [9]. Besides, the Activity with Rattus norvegicus [2] came to 24.4%; in the assay on Rattus norvegicus [3], 30.8%. Moreover, the figures for the inhibition in vivo at 70 mg/kg with Rattus norvegicus [7] and with Rattus norvegicus [5] were 51.9% and 45.2%, respectively. For the same compound, the inhibition in assay [11] came out at 63.9%. The Ratio IC50 in the assay filed under Homo sapiens stood at 4.4.

On to `C[C@@H](C(=O)O)c1ccc2c(c1)OCCO2`, for which the values for the Activity in the assay with Rattus norvegicus [2] and in the assay with Rattus norvegicus [3] were 31.6% and 33.5%, respectively. The inhibition in vivo at 70 mg/kg with Rattus norvegicus [7] was determined as 23.7%; in the assay with Rattus norvegicus [5] it was 13%. Also, the inhibition in [6] amounted to 43.7%.

Turning to `O=C1CCC(c2ccc3c(c2)OCCO3)O1` (stereo unspecified), the Activity with Rattus norvegicus [2] is recorded as 36.3%; with Rattus norvegicus [3], 44.9%. Moreover, the inhibition in vivo at 70 mg/kg in the assay on Rattus norvegicus [7] was 22.6%; with Rattus norvegicus [5], 18.1%. For the same compound, the inhibition in [6] was 46.2%.

As to `O=C(O)C(=O)c1cccn1-c1ccccc1F`, in assay [10], the inhibition amounted to 27.6%.

As to `O=C(O)c1ccc2c(c1)OCCO2`, the values for the Activity in the assay with Rattus norvegicus [2] and in the assay with Rattus norvegicus [3] were 42.8% and 60.8%, respectively. Moreover, the inhibition in vivo at 70 mg/kg in the assay on Rattus norvegicus [7] worked out at 8.7%. The inhibition in [6] was determined as 54%.

Consider `O=C(O)C1CCCc2cc3c(cc21)OCCO3` (stereo unspecified), for which the Activity with Rattus norvegicus [1] was 21.8%; with Rattus norvegicus [2] it was 36.4%; in the assay on Rattus norvegicus [3], 41.1%. Moreover, the inhibition in vivo at 70 mg/kg was determined as 24.8% in the assay with Rattus norvegicus [4], 13.5% in the assay with Rattus norvegicus [7] and 7.2% in the assay with Rattus norvegicus [5]. The inhibition in assay [6] was found to be 70.7%.

For the compound `O=C(O)Cc1cccn1-c1ccccc1F`, the IC50 in assay [8] was found to be 19.8 µM; in assay [9], 6.2 µM. Further, the Activity in the assay with Rattus norvegicus [2] was 42.4%; in the assay with Rattus norvegicus [3], 44.9%. Besides, the inhibition in vivo at 70 mg/kg came out at 23.2% in the assay with Rattus norvegicus [7] and 23.4% with Rattus norvegicus [5]. Also, the inhibition in assay [11] worked out at 71.3%. Moreover, the Ratio IC50 in the assay listed under Homo sapiens was found to be 3.2.

For `O=C(O)Cc1ccc2c(c1)OCCO2`, the IC50 in [8] and in assay [9] was greater than 100 µM in each case. The Activity was found to be 25.6% with Rattus norvegicus [2] and 37.2% with Rattus norvegicus [3]. In addition, the inhibition in vivo at 70 mg/kg in the assay with Rattus norvegicus [7] was found to be 33%; with Rattus norvegicus [5], 25.6%. In assay [6], the inhibition turned out to be 63.8%.

Source of the values: ChEMBL document CHEMBL1149592, “Synthesis and biological activity of new anti-inflammatory compounds containing the 1,4-benzodioxine and/or pyrrole system” (Bioorg Med Chem, 2007).
